The values below come from ChEMBL document CHEMBL3352518, “Synthesis and biological evaluation of pyridinone analogues as novel potent HIV-1 NNRTIs” (Bioorg Med Chem, 2015).

In series [1] the target is Human immunodeficiency virus type 1 reverse transcriptase (Human immunodeficiency virus 1, UniProt Q72547). The series is described as follows: Inhibition of HIV-1 recombinant reverse transcriptase after 1 hr by streptavidinalkaline phosphatase reporter system. In outline: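 Highly purified recombinant HIV-1 RT with a poly(rA)/oligo(dT)15 homopolymer template. SA-ALP was added, then PNPP (1 mg/mL, pH 9.5) for 30 min at 37 °C, stopped with NaOH. IC50 is the mean of three experiments.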

The subject of series [2] is Human immunodeficiency virus 1. The series is described as follows: Antiviral activity against wild-type HIV-1 SF33 infected in human TZM-bl cells after 7 days by ELISA. As to conditions: Human immunodeficiency virus 1, SF33, TZM-bl, 168 h. The format is functional, organism-based. In outline:
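TZM-bl cells (4 × 10⁴/well) were infected with 200 TCID₅₀ of HIV-1 SF33 for 2 h at 37 °C. Serially diluted compounds were then added and incubation continued 7 days at 37 °C. p24 was measured by ELISA.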
A general note: ELISA stands for enzyme-linked immunosorbent assay.

The nature of series [3]: Selectivity index, ratio of CC50 for human TZM-bl cells to EC50 for wild-type HIV-1 SF33. The series is classed as toxicity, cell-based. As to conditions: read-out: Ratio CC50/EC50. In outline:
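SI is calculated as CC50 in TZM-bl cells divided by EC50 against HIV-1 SF33 infection.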

Series [4] in a line: Cytotoxicity against human TZM-bl cells after 3 days by XTT assay. The series is classed as cell-based. (In general: Formazan colour is commonly taken as a measure of viable cells.)

A word on the IC50: it is the midpoint of a concentration-inhibition curve. With `Cc1ccc(Sc2cc(CCc3ccccc3)[nH]c(=O)c2I)cc1`, the IC50 in series [1] turned out to be 12 µM. On the same count and under the same terms, the same measure for `O=c1[nH]c(CCc2ccccc2)cc(NC2CCCCC2)c1I`: 15.2 µM. Broadly, the EC50 is the concentration needed to bring the measured effect to its halfway point. The CC50 is the concentration at which the toxic effect on the cells reaches its halfway point. High values mean lower toxicity to the cells, low ones greater toxicity to the cells. For the molecule `CC1CCCCC1Nc1cc(CCc2ccccc2)[nH]c(=O)c1I` (stereo unspecified), it took 2.71 µM to reach a half-maximal effect in series [2] (EC50). Further, the selectivity ratio in series [3] is 18.5. The same molecule yielded a CC50 at 72 h in series [4] of 50.2 µM. In addition, the IC50 in series [1] came to 0.42 µM. Take `O=c1[nH]c(CCc2ccccc2)cc(NC2CCCC2)c1I`: the IC50 in series [1] came out at 24 µM. The same measure, in the same setting: for `O=c1[nH]c(CCc2ccccc2)cc(Nc2ccccc2)c1I` the value was 8.14 µM; for `O=c1[nH]c(CCc2ccccc2)cc(Sc2ccccc2)c1I`, 20.3 µM. Regarding `O=c1[nH]c(CCc2ccccc2)cc(Oc2ccccc2)c1I`, the EC50 in series [2] is 0.15 µM. Also, in series [3], the selectivity ratio amounted to 1200. Besides, in series [4], half-maximal cytotoxicity (CC50 at 72 h) was put at 181 µM. Moreover, the IC50 in series [1] worked out at 0.29 µM.

Take `CC(C)c1c(Oc2ccccc2)cc(CCc2ccccc2)[nH]c1=O`: in series [2], the EC50 amounted to 0.0563 µM. Besides, the selectivity ratio in series [3] amounted to 3470. The midpoint of cytotoxicity in series [4], the CC50 at 72 h, lay at 195 µM. In series [1], the IC50 was found to be 0.089 µM.

With `Cc1ccc(Sc2cc(CCc3ccccc3)[nH]c(=O)c2Br)cc1`, the IC50 in series [1] came to 16.9 µM. Same read-out and setting: the same measure for `O=c1[nH]c(CCc2ccccc2)cc(NC2CCCCC2)c1Br`: 40.3 µM. For `CC1CCCCC1Nc1cc(CCc2ccccc2)[nH]c(=O)c1Br` (stereo unspecified), it took 13.7 µM to reach a half-maximal effect in series [2] (EC50). In addition, the selectivity ratio in series [3] is 9.6. Moreover, in series [4], the CC50 at 72 h came out at 131 µM. Also, the IC50 in series [1] was determined as 0.68 µM. Consider `O=c1[nH]c(CCc2ccccc2)cc(NC2CCCC2)c1Br`, for which the IC50 in series [1] came to 43.3 µM. Same read-out and setting: the same measure for `O=c1[nH]c(CCc2ccccc2)cc(Nc2ccccc2)c1Br`: 11.3 µM; for `O=c1[nH]c(CCc2ccccc2)cc(Sc2ccccc2)c1Br`: 57.1 µM. The same measure, in the same setting: the same measure for `CN(C)c1c(Sc2ccccc2)cc(CCc2ccccc2)[nH]c1=O`: 15.2 µM. For `CC(C)c1c(Sc2ccccc2)cc(CCc2ccccc2)[nH]c1=O`, in series [2], the EC50 turned out to be 0.136 µM. In addition, the selectivity ratio in series [3] turned out to be 998. Moreover, it took 136 µM to reach half-maximal cytotoxicity in series [4] (CC50 at 72 h). Moreover, in series [1], the concentration for half-maximal inhibition (IC50) turned out to be 0.093 µM.
